Measurements published in ChEMBL document CHEMBL3259701, “Siderophore receptor-mediated uptake of lactivicin analogues in gram-negative bacteria” (J Med Chem, 2014).
In brackets after ≈: the same amount, converted by molar mass.

Experiments:
Pseudomonas aeruginosa [1] = assay: Antibacterial activity against Pseudomonas aeruginosa PAO1 harboring siderophore receptor piuA, pfeA and pirA mutant in Mueller-Hinton broth medium by CLSI broth microdilution method; format: functional
Outline: (§1)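 MIC by CLSI broth microdilution in standard Mueller Hinton broth. Tested against wild-type P. aeruginosa PAO1 and an isogenic panel lacking one or more siderophore receptors.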

Pseudomonas aeruginosa [2] = assay: Ratio of MIC for Pseudomonas aeruginosa PAO1 harboring siderophore receptor fpvA mutant to MIC for wild type Pseudomonas aeruginosa PAO1 in Mueller-Hinton broth medium by CLSI broth microdilution method; format: functional
Outline: (§2)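 Receptor-deficient PAO1 strain MIC divided by parent PAO1 MIC. Both MICs were obtained by CLSI broth microdilution in standard Mueller Hinton broth. A shift greater than 4× was taken to indicate that the deleted receptor(s) take part in drug uptake.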

Pseudomonas aeruginosa [3] = assay: Ratio of MIC for Pseudomonas aeruginosa PAO1 harboring siderophore receptor pfeA mutant to MIC for wild type Pseudomonas aeruginosa PAO1 in Mueller-Hinton broth medium by CLSI broth microdilution method; format: functional; outline: as §2
Pseudomonas aeruginosa [4] = assay: Ratio of MIC for Pseudomonas aeruginosa PAO1 harboring siderophore receptor piuA and fpvA double mutant to MIC for wild type Pseudomonas aeruginosa PAO1 in Mueller-Hinton broth medium by CLSI broth microdilution method; format: functional
Outline: (§3)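 Broth microdilution MIC per CLSI in standard Mueller-Hinton broth, run against wild-type P. aeruginosa PAO1 and isogenic PAO1 strains lacking one or more siderophore receptors. Value is the mutant-strain MIC divided by the PAO1 MIC.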

Pseudomonas aeruginosa [5] = assay: Ratio of MIC for Pseudomonas aeruginosa PAO1 harboring siderophore receptor piuA and pirA double mutant to MIC for wild type Pseudomonas aeruginosa PAO1 in Mueller-Hinton broth medium by CLSI broth microdilution method; format: functional; outline: as §3
Pseudomonas aeruginosa [6] = assay: Antibacterial activity against Pseudomonas aeruginosa PAO1 harboring siderophore receptor fptA mutant in medium containing low-Fe by CLSI broth microdilution method; format: functional
Outline: (§4)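 MIC by CLSI broth microdilution in a modified Mueller Hinton broth depleted of iron to mimic the low-iron in vivo environment. Tested against PAO1 and isogenic strains lacking one or more siderophore receptors.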

Pseudomonas aeruginosa [7] = assay: Antibacterial activity against Pseudomonas aeruginosa PAO1 harboring siderophore receptor piuA and fpvA double mutant in medium containing low-Fe by CLSI broth microdilution method; format: functional; outline: as §4
Pseudomonas aeruginosa [8] = assay: Antibacterial activity against Pseudomonas aeruginosa PAO1 harboring siderophore receptor piuA and fptA double mutant in medium containing low-Fe by CLSI broth microdilution method; format: functional; outline: as §4
Pseudomonas aeruginosa [9] = assay: Antibacterial activity against Pseudomonas aeruginosa PAO1 harboring siderophore receptor piuA, pfeA and pirA mutant in medium containing low-Fe by CLSI broth microdilution method; format: functional; outline: as §4
Pseudomonas aeruginosa [10] = assay: Ratio of MIC for Pseudomonas aeruginosa PAO1 harboring siderophore receptor piuA mutant to MIC for wild type Pseudomonas aeruginosa PAO1 in medium containing low-Fe by CLSI broth microdilution method; format: functional
Outline: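 CLSI broth microdilution MICs in a modified Mueller-Hinton broth depleted of iron to mimic low in vivo iron. Tested against wild-type PAO1 and isogenic siderophore receptor knockout strains. Reported as the knockout-strain MIC divided by the PAO1 MIC in the same iron-depleted medium.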

Pseudomonas aeruginosa [11] = assay: Ratio of MIC for Pseudomonas aeruginosa PAO1 harboring siderophore receptor pfeA mutant to MIC for wild type Pseudomonas aeruginosa PAO1 in medium containing low-Fe by CLSI broth microdilution method; format: functional
Outline: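 Ratio of strain MIC to PAO1 MIC. Both MICs were obtained by CLSI broth microdilution in iron-depleted modified Mueller Hinton broth. A shift greater than 4× versus the parent was read as the deleted receptor(s) taking part in uptake.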

Pseudomonas aeruginosa [12] = assay: Ratio of MIC for wild type Pseudomonas aeruginosa PAO1 in MHB medium to MIC for wild type Pseudomonas aeruginosa PAO1 in medium containing low-Fe by CLSI broth microdilution method; format: functional
Outline: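 MICs for wild-type P. aeruginosa PAO1 were determined by CLSI broth microdilution in standard Mueller Hinton broth and, in parallel, in a modified broth depleted of iron to mimic the low-iron in vivo environment. The ratio compares the MIC in standard MHB with the MIC in iron-depleted broth.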

Pseudomonas aeruginosa [13] = assay: Ratio of MIC for Pseudomonas aeruginosa PAO1 harboring siderophore receptor fpvA mutant in MHB medium to MIC for Pseudomonas aeruginosa PAO1 harboring siderophore receptor fpvA mutant in medium containing low-Fe by CLSI broth microdilution method; format: functional
Pseudomonas aeruginosa [14] = assay: Ratio of MIC for Pseudomonas aeruginosa PAO1 harboring siderophore receptor fptA mutant in MHB medium to MIC for Pseudomonas aeruginosa PAO1 harboring siderophore receptor fptA mutant in medium containing low-Fe by CLSI broth microdilution method; format: functional
Pseudomonas aeruginosa [15] = assay: Antibacterial activity against Pseudomonas aeruginosa PAO1 in medium containing aztreonam and low-Fe by CLSI broth microdilution method; format: functional
Pseudomonas aeruginosa [16] = assay: Antibacterial activity against Pseudomonas aeruginosa PAO1 harboring siderophore receptor pirA mutant in medium containing aztreonam and low-Fe by CLSI broth microdilution method; format: functional
Pseudomonas aeruginosa [17] = assay: Antibacterial activity against Pseudomonas aeruginosa PAO1 harboring siderophore receptor piuA and fpvA double mutant in medium containing aztreonam and low-Fe by CLSI broth microdilution method; format: functional
Pseudomonas aeruginosa [18] = assay: Antibacterial activity against Pseudomonas aeruginosa PAO1 harboring siderophore receptor pirA and pfeA double mutant in medium containing aztreonam and low-Fe by CLSI broth microdilution method; format: functional
Pseudomonas aeruginosa [19] = assay: Antibacterial activity against Pseudomonas aeruginosa PAO1 harboring siderophore receptor piuA, pfeA and pirA mutant in medium containing aztreonam and low-Fe by CLSI broth microdilution method; format: functional
Pseudomonas aeruginosa [20] = assay: Ratio of MIC for Pseudomonas aeruginosa PAO1 harboring siderophore receptor piuA mutant to MIC for wild type Pseudomonas aeruginosa PAO1 in medium containing aztreonam and low-Fe by CLSI broth microdilution method; format: functional
Pseudomonas aeruginosa [21] = assay: Ratio of MIC for Pseudomonas aeruginosa PAO1 harboring siderophore receptor piuA and fptA double mutant to MIC for wild type Pseudomonas aeruginosa PAO1 in medium containing aztreonam and low-Fe by CLSI broth microdilution method; format: functional
Pseudomonas aeruginosa [22] = assay: Ratio of MIC for Pseudomonas aeruginosa PAO1 harboring siderophore receptor piuA and pirA double mutant to MIC for wild type Pseudomonas aeruginosa PAO1 in medium containing aztreonam and low-Fe by CLSI broth microdilution method; format: functional
Escherichia coli [23] = assay: Antibacterial activity against Escherichia coli DH5alpha by CLSI broth microdilution method; format: functional; settings: DH5[alpha]
Escherichia coli [24] = assay: Antibacterial activity against Escherichia coli DH5alpha expressing beta-lactamase TEM-1 by CLSI broth microdilution method; format: functional; settings: DH5[alpha]
Escherichia coli [25] = assay: Antibacterial activity against Escherichia coli DH5alpha expressing beta-lactamase CTX-M-15 by CLSI broth microdilution method; format: functional; settings: DH5[alpha]
Escherichia coli [26] = assay: Antibacterial activity against Escherichia coli DH5alpha expressing beta-lactamase OXA-24/40 by CLSI broth microdilution method; format: functional; settings: DH5[alpha]
Escherichia coli [27] = assay: Antibacterial activity against Escherichia coli DH5alpha expressing beta-lactamase KPC-3 by CLSI broth microdilution method; format: functional; settings: DH5[alpha]
[28] = Displacement of fluorescent Bocillin FL from Pseudomonas aeruginosa PBP3
Pseudomonas aeruginosa [29] = assay: Ratio of MIC for Pseudomonas aeruginosa PAO1 harboring siderophore receptor pirA and pfeA double mutant to MIC for wild type Pseudomonas aeruginosa PAO1 in Mueller-Hinton broth medium by CLSI broth microdilution method; format: functional; outline: as §2
Pseudomonas aeruginosa [30] = assay: Antibacterial activity against Pseudomonas aeruginosa PAO1 harboring siderophore receptor fpvA mutant in Mueller-Hinton broth medium by CLSI broth microdilution method; format: functional; outline: as §1
Pseudomonas aeruginosa [31] = assay: Antibacterial activity against Pseudomonas aeruginosa PAO1 harboring siderophore receptor piuA and fpvA double mutant in Mueller-Hinton broth medium by CLSI broth microdilution method; format: functional; outline: as §1

## CC(C)(O/N=C(\C(=O)N[C@H]1CON(C2(C(=O)O)C[C@H](N3C(=O)c4cc(O)c(O)cc4C3=O)C(=O)O2)C1=O)c1csc(N)n1)C(=O)O (stereo partly specified)
Pseudomonas aeruginosa [1]
  MIC: 16 µg/mL (≈ 24.1 µM)
Pseudomonas aeruginosa [2]
  Ratio: 32
Pseudomonas aeruginosa [3]
  Ratio: 1
Pseudomonas aeruginosa [4]
  Ratio: 32
Pseudomonas aeruginosa [5]
  Ratio: 32
Pseudomonas aeruginosa [6]
  MIC: 0.06 µg/mL (≈ 0.0906 µM)
Pseudomonas aeruginosa [7]
  MIC: 0.25 µg/mL (≈ 0.377 µM)
Pseudomonas aeruginosa [8]
  MIC: 0.5 µg/mL (≈ 0.755 µM)
Pseudomonas aeruginosa [9]
  MIC: 0.25 µg/mL (≈ 0.377 µM)
Pseudomonas aeruginosa [10]
  Ratio: >=4
Pseudomonas aeruginosa [11]
  Ratio: 1
Pseudomonas aeruginosa [12]
  Ratio: 16
Pseudomonas aeruginosa [13]
  Ratio: 512
Pseudomonas aeruginosa [14]
  Ratio: 64
Pseudomonas aeruginosa [15]
  MIC: 4 µg/mL (≈ 6.04 µM)
Pseudomonas aeruginosa [16]
  MIC: 4 µg/mL (≈ 6.04 µM)
Pseudomonas aeruginosa [17]
  MIC: 4 µg/mL (≈ 6.04 µM)
Pseudomonas aeruginosa [18]
  MIC: 4 µg/mL (≈ 6.04 µM)
Pseudomonas aeruginosa [19]
  MIC: 4 µg/mL (≈ 6.04 µM)
Pseudomonas aeruginosa [20]
  Ratio: 1
Pseudomonas aeruginosa [21]
  Ratio: 1
Pseudomonas aeruginosa [22]
  Ratio: 1
Escherichia coli [23]
  MIC: 0.03 µg/mL (≈ 0.0453 µM)
Escherichia coli [24]
  MIC: 0.06 µg/mL (≈ 0.0906 µM)
Escherichia coli [25]
  MIC: 0.015 µg/mL (≈ 0.0226 µM)
Escherichia coli [26]
  MIC: 0.03 µg/mL (≈ 0.0453 µM)
Escherichia coli [27]
  MIC: 0.03 µg/mL (≈ 0.0453 µM)
[28]
  IC50: 46 nM
Pseudomonas aeruginosa [29]
  Ratio: 1
Pseudomonas aeruginosa [30]
  MIC: 16 µg/mL (≈ 24.1 µM)
Pseudomonas aeruginosa [31]
  MIC: 16 µg/mL (≈ 24.1 µM)
